# A selection: hits, their analogues and other compounds. The true share with any hit is near 1.8%.
# UPR CHOP act: activators of apoptotic arm of unfolded protein response (CHOP) | CHO-CHOP luciferase reporter, UPR activation, luminescence; percent of tunicamycin response over DMSO baseline | activation, % at 10 µM | hit rate 0.34% among 330,000;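 active = at 10 µM dose, activation of 40% or more, normalized to positive control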
#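 Test system: CHO CHOP reporter cells. Input: 500 CHO-CHOP cells per well. Medium: F12 with 10% FBS. Technique: luciferase luminescence. Measure: percent activation relative to tunicamycin control. Dosing: 10 µM compound, 0.5% DMSO. Timing: 16-18 h cell attachment, then 6 h compound exposure, 37 °C.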
# Jurkat NFkB inh: inhibitors of the PMA/ionomycin-induced NF-kB reporter in Jurkat cells. PMA/ionomycin-induced NF-kB luciferase reporter, luminescence. inhibition, % at 4 µM. hit rate 0.53% among 330,000; in the data active = inhibition above about 50%
# XBP1 UPR activ: adaptive UPR (XBP1) activation; CHO-XBP1 luciferase reporter, IRE1-XBP1 UPR activation, luminescence; percent of tunicamycin response, DMSO as zero; AID 463104; activation, % at 20 µM; hit rate 0.33% among 330,000;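 active = versus positive control, 20 µM dose yields 30% or more activation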
#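 Material: IRE1-XBP1 luciferase reporter CHO line / Quantity: one thousand reporter cells per well / Buffer or medium: F12 with 10% serum / Compound: 20 µM single concentration, DMSO 1% / Times: 6 h treatment, 37 °C / Detection: Steady-Glo luciferase glow luminescence, 10 min after reagent addition / Benchmarks: tunicamycin high, DMSO low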
# CRFR2-BP antag: antagonists of CRF-binding protein/CRF-R2 receptor complex | HEK293 CRF-R2/CRF-BP, CRF-induced calcium fluorescence | inhibition, % at 11.8 µM | hit rate 0.59% among 350,000;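 active = inhibition of the ligand-induced calcium signal above about 50% at the single tested concentration, limit read from the data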
# 697 NFkB inh: inhibitors of the PMA/ionomycin-induced NF-kB reporter in 697 B cells | 697 B-cell NF-kB luciferase reporter, 16 h | inhibition, % at 4 µM | hit rate 0.33% among 330,000; in the data active = inhibition above about 35%
# Jurkat NFkB conf: inhibitors of the PMA/ionomycin-induced NF-kB reporter in Jurkat cells, retest. hit rate 27% among 2,700. inhibition, % at 4 µM. Jurkat NF-kB luciferase, 16 h. shares compounds with Jurkat NFkB inh;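 active = inhibition reaching about 45% at 4 µM in either replicate, limit read from the data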
# 697 NFkB conf: inhibitors of the PMA/ionomycin-induced NF-kB reporter in 697 B cells, retest; hit rate 35% among 2,000; shares compounds with 697 NFkB inh; AID 449746; inhibition, % at 4 µM; 697 B-cell NF-kB luciferase, 16 h; in the data active = inhibition mostly above about 28%, no sharp cut-off; inactive = mostly below about 22%
# Numbers stand for hits; n = inactive; x = no result shown.
SMILES,UPR CHOP act,Jurkat NFkB inh,XBP1 UPR activ,CRFR2-BP antag,697 NFkB inh,Jurkat NFkB conf,697 NFkB conf
COc1ccc(-c2ccc3ccccc3n2)cc1,n,n,n,n,n,n,n
CC(=O)c1cc2c(cc1NC(=O)CSc1nnc(C3CC3)n1C)OCO2,x,x,x,n,x,x,x
Cc1ccccc1-c1nc(CS(=O)(=O)CC(=O)NCc2ccco2)c(C)o1,n,n,n,n,n,x,x
CCCCCCn1ccc(=N)cc1,n,63,n,n,72,56,73
O=C(NCCC1=CCCCC1)NC12CC3CC(CC(C3)C1)C2,n,n,n,n,n,n,x
CC(C)n1cc(/C=N/Nc2ccc(C(=O)O)cc2)c2ccccc21,n,n,n,n,n,x,n
COc1ccc(NC(=O)c2ccco2)c(NC(=O)c2ccc([N+](=O)[O-])cc2)c1,n,n,n,n,n,x,x
Cn1cc(/C=C/C(=O)c2ccccc2)c2ccccc21,n,n,n,n,n,n,n
CCOc1ncccc1C(=O)OCC(=O)Nc1ccc(C)c(S(=O)(=O)N2CCOCC2)c1,n,n,n,n,n,x,x
C/C(=N\Nc1ccc2nncn2n1)c1ccco1,n,n,n,n,n,x,x
Cc1ccc(NC(=O)Cn2c(O)c(N=NC(N)=S)c3ccccc32)cc1,n,n,60,n,40,x,n
O=C(Nc1ccccc1C(=O)O)c1cccc(NC(=O)c2ccccc2Br)c1,n,n,n,n,n,x,x
O=C(CNC(=O)C12CC3CC(CC(C3)C1)C2)OCc1ccc(F)cc1Cl,n,n,n,n,n,x,x
CCCCN(C)C(=O)c1cc2cc3ccc(OC)cc3nc2s1,n,n,n,n,n,n,n
N=c1ccn2c(n1)O[C@H]1[C@@H](CO)[C@H](O)O[C@H]12,n,53,n,n,70,61,61
CS(=O)(=O)Nc1ccc(C(=O)Nc2ccc3ccccc3c2)cc1,n,n,n,n,n,n,n
Cc1noc(C)c1COC(=O)[C@H](C)NS(=O)(=O)c1ccc(Cl)c(Cl)c1,n,n,n,n,n,x,x
O=C(Nc1ccc2ccccc2c1)c1ccc(Cl)cc1Cl,n,n,n,n,n,n,n
COc1cc(OC)cc(-c2cc3nc(C)c(CCC(=O)Nc4nc(C)cs4)c(C)n3n2)c1,n,n,n,n,36,x,39
CC1(C)CC(=O)C(N=Nc2cccc(S(=O)(=O)N3CCOCC3)c2)=C(O)C1,n,n,n,n,38,x,n
CN(CCOc1ccccc1)C(=O)CNC(=O)c1ccc(C(C)(C)C)cc1,n,n,n,n,n,x,x
NC(=O)CCCn1c(C(=O)c2cc(Cl)c(N)c(Cl)c2)c2ccc([N+](=O)[O-])cc2[n+]1[O-],n,n,n,n,n,x,n
CCOc1ccc(-c2nc(CSCC(=O)NC3CC3)c(C)o2)cc1,n,n,n,n,99,x,79
COc1ccc(-c2cccc(-c3cc(=O)oc4cc(OC)cc(OC)c34)c2)cc1,n,x,n,n,n,x,n
Cc1ccc(NC(=O)N2CCc3ccccc32)cc1C,n,n,n,n,n,n,n
SMILES,UPR CHOP act,Jurkat NFkB inh,XBP1 UPR activ,CRFR2-BP antag,697 NFkB inh,Jurkat NFkB conf,697 NFkB conf
O=S(=O)(Nc1ccc(Cc2ccncc2)cc1)c1cccs1,n,n,n,n,n,x,x
COc1cc(SC)ccc1C(=O)Nc1ccc2c(c1)OCCO2,n,n,n,n,n,n,n
CCc1ccc2oc(-c3cccc(N)c3)nc2c1,n,n,n,n,n,x,n
Cc1csc(NC(=O)c2cc3ccccc3o2)n1,n,n,n,n,36,x,n
CCN(CC)S(=O)(=O)c1cccc(NC(=O)CNc2cccc(S(=O)(=O)N3CCCC3)c2)c1,n,56,n,n,43,58,67
COc1cc(OC)c2c(-c3cccc(-c4ccc(N(C)C)cc4)c3)cc(=O)oc2c1,n,x,n,n,n,x,n
COc1cc(CN2CCC(CO)(CCOc3ccccc3)CC2)cc(OC)c1OC,n,n,n,n,n,x,x
COc1ccc(C(=O)COC(=O)c2nn(C)cc2Cl)cc1,n,n,n,n,n,x,x
Oc1ccccc1/C=N/Nc1cccc2cccnc12,n,n,n,n,n,n,x
O=C(/C=C\Nc1ccc2c(c1)OCO2)c1ccc(Cl)s1,n,n,n,n,n,n,n
CCC(C)(C)c1ccc(OCCCC[n+]2ccc(C)cc2)c(C(C)(C)CC)c1,n,54,n,n,81,55,44
COc1ccc(C(=O)OCC(=O)N(C)C2CCS(=O)(=O)C2)cc1Br (centres undefined),n,n,n,n,n,x,x
CCCCCN(C(=O)CCC(=O)OCc1ccc(Cl)cc1Cl)c1c(N)n(CCCC)c(=O)[nH]c1=O,n,n,n,n,n,x,x
O=C(CN1C(=O)c2ccccc2S1(=O)=O)c1ccc(F)cc1,n,n,n,n,n,x,x
Nc1ccc(Oc2ncccn2)c(Cl)c1,n,n,n,n,n,x,x
COC(=O)c1cccc(C(=O)N2CCCC(C(=O)c3cc(F)ccc3F)C2)c1 (centres undefined),n,n,n,n,39,x,n
COc1ccc(S(=O)(=O)Nc2ccc3c(c2)C(=O)N([C@H](C)CO)C[C@H](C)[C@@H](CN(C)S(=O)(=O)c2c(C)noc2C)O3)cc1,n,n,n,n,n,x,x
Cn1cccc1C(=O)NCCc1ccccc1,n,n,n,n,n,x,x
O=c1[nH]c(Nc2nc3ccccc3o2)nc2c1CCCC2,n,71,n,n,n,n,n
O=C(CN1C(=O)c2ccccc2S1(=O)=O)c1ccc2c(c1)OCCO2,n,94,n,n,93,92,92
C/C(N)=C(/C#N)C(=O)CSc1nnc(-c2ccccc2Br)o1,n,n,n,n,n,n,x
CCCNC(=O)C(Cc1cccc(Cl)c1)NC(=O)c1ccccc1 (centres undefined),n,n,n,n,n,x,x
COc1cc(/C=C2/SC(=O)NC2=O)ccc1OC(=O)c1ccco1,n,n,n,n,n,x,x
CCOc1ccccc1N1CCN(c2nc3ccccc3nc2C(C#N)C(=O)OC(C)C)CC1 (centres undefined),n,n,n,n,n,x,x
O=C(Nc1ccc(N2CCCCC2)cc1)c1ccc(F)cc1F,n,n,n,n,n,n,x
SMILES,UPR CHOP act,Jurkat NFkB inh,XBP1 UPR activ,CRFR2-BP antag,697 NFkB inh,Jurkat NFkB conf,697 NFkB conf
Cc1ccc(-c2csc(Nc3ccccn3)n2)cc1,n,n,n,n,n,n,n
Cc1ccc(S(=O)(=O)N2CCCC2)cc1C(=O)N1CCC(C)CC1,n,n,n,n,n,x,x
C=CCNC(=O)c1ccc2c3n(nc2c1)-c1ccccc1CO3,n,n,n,n,n,n,x
COc1ccc(-c2csc(Nc3ccccn3)n2)cc1OC,n,n,n,n,n,n,n
O=C(Nc1ccc(N2CCCCC2)c(Cl)c1)c1cccnc1,n,n,n,n,n,n,n
COc1cc(C(=O)N(Cc2ccccc2)c2cccc(C)c2)ccc1OC(F)F,n,n,n,n,n,x,x
Cc1ccc(S(=O)(=O)Nc2ccccc2C=Nc2cccc(C)c2C)cc1,x,x,x,n,x,x,x

# Source: PubChem BioAssay (Sanford-Burnham Center for Chemical Genomics)
